pIC50: −log10 of the molar value. Entries after “also recorded” stand apart in the source; their conditions may differ. Like-named read-outs stand apart in the source and are kept apart here.
Experiments:
[1] = target: T1, rat soluble COMT (Rattus norvegicus, UniProt P22734); test: COMT activity; assay type: biochemical; settings: for Effect upon COMT activity: up to 3000 nM
T1 sequence (P22734 1-221 isoform P22734-2): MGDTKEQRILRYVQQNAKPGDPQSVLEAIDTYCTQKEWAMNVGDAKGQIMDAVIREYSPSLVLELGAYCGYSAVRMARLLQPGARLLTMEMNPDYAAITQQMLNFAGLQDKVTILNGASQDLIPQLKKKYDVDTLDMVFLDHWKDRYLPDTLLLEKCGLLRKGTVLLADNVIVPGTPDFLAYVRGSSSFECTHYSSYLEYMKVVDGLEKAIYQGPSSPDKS

[2] = assay type: in vivo, rat; settings: plasma; for Tmax: median (range)
[3] = assay type: in vivo, rat; settings: oral 100 mg/kg; for Feces, % of administered dose: feces pools 0–48 h
Summary of the method: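 In Sprague Dawley rats given 100 mg/kg [14C]-labelled compound (100 μCi/kg) orally in 0.2% HPMC, heparinized blood was taken by cardiac puncture at 2–168 h. Plasma was precipitated with MeOH/ACN (50:50), dried under N2 and reconstituted. Urine (0–6, 6–24 h) and feces (0–12, 12–24, 24–48 h) were pooled and stored at −80°C. Analysis used accurate-mass LC-MS with offline radiodetection.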

[4] = system: HLS9, HIS9, and SULT1A1; test: Inhibition of opicapone sulfation, result in words for all enzyme sources; assay type: biochemical, human; settings: acetaminophen 1–500 μM; quercetin and 2,6-dichloro-4-nitrophenol 0.05–100 μM
[5] = rat, po, 1 g/kg, t max, oral 1 g/kg opicapone

With `Cc1nc(Cl)c(-c2noc(-c3cc(O)c(O)c([N+](=O)[O-])c3)n2)c(C)c1Cl` [BIA 9‐1079, 5-(3-(2,5-dichloro-4,6-dimethylpyridin-3-yl)-1,2,4-oxadiazol-5-yl)-3-nitrobenzene-1,2-diol] the pIC50 [1] was 6.89, the “Effect upon COMT activity” value [1] was “active in inhibiting the enzyme” and the AUC(0-t) ([2]; rat, po, 1 g/kg) was 4080 ng·h/mL. The Cmax ([2]; rat, po, 1 g/kg) was 381 ng/mL, the Tmax [2, 5] was 4 h and the “Feces, % of administered dose” value ([3]; ND = not detected, 100 mg/kg) was 1.14%. The “Detectable in the circulation up to (time post-dose)” value ([3]; plasma) was 8 h.

In the case of `COc1cc(-c2nc(-c3c(C)c(Cl)c(C)[n+]([O-])c3Cl)no2)cc([N+](=O)[O-])c1O` [BIA 9‐1100, 2,5-dichloro-3-(5-(4-hydroxy-3-methoxy-5-nitrophenyl)-1,2,4-oxadiazol-3-yl)-4,6-dimethylpyridine 1-oxide], the “Effect upon COMT activity” value [1] was “no modulatory effect”, the AUC(0-t) ([2]; rat, po, 1 g/kg) was 7920 ng·h/mL and the Cmax ([2]; rat, po, 1 g/kg) was 1420 ng/mL. For the same compound, the Tmax [2, 5] was 1.5 h.

In the case of `COc1c(O)cc(-c2nc(-c3c(C)c(Cl)c(C)[n+]([O-])c3Cl)no2)cc1[N+](=O)[O-]` [BIA 9‐1104, 2,5-dichloro-3-(5-(3-hydroxy-4-methoxy-5-nitrophenyl)-1,2,4-oxadiazol-3-yl)-4,6-dimethylpyridine 1-oxide], the pIC50 [1] was 6.37 and the “Effect upon COMT activity” value [1] was “active in inhibiting the enzyme; also recorded: endowed with activity in inhibiting COMT”.

For `Cc1nc(Cl)c(-c2noc(-c3cc(OS(=O)(=O)O)c(O)c([N+](=O)[O-])c3)n2)c(C)c1Cl.c1ccncc1` [BIA 9‐1105, pyridinium 5-(3-(2,5-dichloro-4,6-dimethylpyridin-3-yl)-1,2,4-oxadiazol-5-yl)-2-hydroxy-3-nitrophenyl sulfate], the C max ([2]; oral 1 g/kg opicapone, mean (SD)) was 58.2 (32.6) ng/ml, the “AUC0–t” value ([2]; oral 1 g/kg opicapone, mean (SD), sampling to 48 h) was 1322.5 (503.5) ng.h/ml and the Tmax ([2]; oral 1 g/kg opicapone) was 16 (8–24) h.

For `Cc1c(Cl)c(C)[n+]([O-])c(Cl)c1-c1noc(-c2cc(O[C@@H]3O[C@H](C(=O)O)[C@@H](O)[C@H](O)[C@H]3O)c(O)c([N+](=O)[O-])c2)n1` [BIA 9‐1106, 3-(5-(3-((2S,3R,4S,5S,6S)-6-carboxy-3,4,5-trihydroxytetrahydro-2H-pyran-2-yloxy)-4-hydroxy-5-nitrophenyl)-1,2,4-oxadiazol-3-yl)-2,5-dichloro-4,6-dimethylpyridine 1-oxide], the Cmax ([2]; rat, po, 1 g/kg) was 4290 ng/mL and the “Urine, % of administered dose” value ([3]; urine pools 0–24 h, ND = not detected) was 0.85%.

For `Cc1nc(Cl)c(-c2noc(-c3cc(O[C@@H]4O[C@H](C(=O)O)[C@@H](O)[C@H](O)[C@H]4O)c(O)c([N+](=O)[O-])c3)n2)c(C)c1Cl` [BIA 9‐1107, (2S,3S,4S,5R,6S)-6-(5-(3-(2,5-dichloro-4,6-dimethylpyridin-3-yl)-1,2,4-oxadiazol-5-yl)-2-hydroxy-3-nitrophenoxy)-3,4,5-trihydroxy-tetrahydro-2H-pyran-2-carboxylic acid], the “Amount detected in circulation” value ([2]; oral 1 g/kg opicapone) was “only traceable amounts”.

For `Nc1cc(C(=O)O)cc(O)c1O` [BIA 9‐3721, 3-amino-4,5-dihydroxybenzoic acid], the “Feces, % of administered dose” value ([3]; ND = not detected) was 1.87%.

With `CC(=O)Nc1cc(C(=O)O)cc(O)c1O` [BIA 9‐3752, 3-acetamido-4,5-dihydroxybenzoic acid] the “Effect upon COMT activity” value [1] was “no modulatory effect”.

For `O=[N+]([O-])c1cc(Cl)c(O)c(Cl)c1` [DCNP, 2,6‐dichloro‐4‐nitrophenol], the “Inhibition of the sulfate conjugation of opicapone” value (“Inhibition” below) [4] was “completely inhibited”.

With `O=c1c(O)c(-c2ccc(O)c(O)c2)oc2cc(O)cc(O)c12` [Quercetin, quercetin] the “Inhibition” value [4] was “completely inhibited”.

For `CC(=O)Nc1ccc(O)cc1` [acetaminophen], the “Inhibition” value [4] was “No inhibition”.
